Data published in ChEMBL document CHEMBL1687823, “PA-824 exhibits time-dependent activity in a murine model of tuberculosis” (Antimicrob Agents Chemother, 2011).

Assays:
[1] = system: Mycobacterium tuberculosis; test: fT>MIC for >= 1 log reduction in CFU count in Mycobacterium tuberculosis H37Rv in using simulated dose of at 400 mg assessed as time during compound concentration exceeds MIC of 0.12500 ug/ml assuming 10% unbound compound concentration by one compartment human pharmacokinetic model; type: functional
Procedure, shortened: (§1)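 Human steady-state simulation: one-compartment PK model fitted to patient data, chosen by AIC. Median PK parameters used to simulate total and free concentrations, assuming 5, 7, 10 or 15% unbound, for 100, 200 and 400 mg once daily. Free levels compared with MICs of 0.03125 to 0.25 µg/ml to give %T>MIC; T>MIC is the cumulative percentage of the dosing interval above MIC.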

[2] = system: Mycobacterium tuberculosis; test: fT>MIC for >= 1 log reduction in CFU count in Mycobacterium tuberculosis H37Rv in using simulated dose of at 100 mg assessed as time during compound concentration exceeds MIC of 0.25000 ug/ml assuming 5% unbound compound concentration by one compartment human pharmacokinetic model; type: functional
Procedure, shortened: (§2)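 A one-compartment PK model was fitted to human data to get median parameters. It simulated steady-state total and free concentrations for 100, 200 or 400 mg once daily, assuming 5, 7, 10 or 15% unbound drug. Free T>MIC was computed against MICs of 0.03125–0.25 µg/ml and compared with the mouse-derived T>MIC target for 1-log10 kill.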

[3] = system: Mycobacterium tuberculosis; test: fT>MIC for >= 1 log reduction in CFU count in Mycobacterium tuberculosis H37Rv in using simulated dose of at 200 mg assessed as time during compound concentration exceeds MIC of 0.06250 ug/ml assuming 15% unbound compound concentration by one compartment human pharmacokinetic model; type: functional; procedure, shortened: as §2
[4] = system: Mycobacterium tuberculosis; test: fT>MIC for >= 1 log reduction in CFU count in Mycobacterium tuberculosis H37Rv in using simulated dose of at 200 mg assessed as time during compound concentration exceeds MIC of 0.03125 ug/ml assuming 5% unbound compound concentration by one compartment human pharmacokinetic model; type: functional; procedure, shortened: as §2
[5] = system: Mycobacterium tuberculosis; test: fT>MIC for >= 1 log reduction in CFU count in Mycobacterium tuberculosis H37Rv in using simulated dose of at 400 mg assessed as time during compound concentration exceeds MIC of 0.12500 ug/ml assuming 5% unbound compound concentration by one compartment human pharmacokinetic model; type: functional; procedure, shortened: as §1
[6] = system: Mycobacterium tuberculosis; test: fT>MIC for >= 1 log reduction in CFU count in Mycobacterium tuberculosis H37Rv in using simulated dose of at 100 mg assessed as time during compound concentration exceeds MIC of 0.12500 ug/ml assuming 5% unbound compound concentration by one compartment human pharmacokinetic model; type: functional; procedure, shortened: as §2
[7] = system: Mycobacterium tuberculosis; test: fT>MIC for >= 1 log reduction in CFU count in Mycobacterium tuberculosis H37Rv in using simulated dose of at 200 mg assessed as time during compound concentration exceeds MIC of 0.25000 ug/ml assuming 15% unbound compound concentration by one compartment human pharmacokinetic model; type: functional; procedure, shortened: as §2
[8] = system: Mycobacterium tuberculosis; test: fT>MIC for >= 1 log reduction in CFU count in Mycobacterium tuberculosis H37Rv in using simulated dose of at 100 mg assessed as time during compound concentration exceeds MIC of 0.12500 ug/ml assuming 10% unbound compound concentration by one compartment human pharmacokinetic model; type: functional; procedure, shortened: as §2
[9] = system: Mycobacterium tuberculosis; test: fT>MIC for >= 1 log reduction in CFU count in Mycobacterium tuberculosis H37Rv in using simulated dose of at 200 mg assessed as time during compound concentration exceeds MIC of 0.03125 ug/ml assuming 7% unbound compound concentration by one compartment human pharmacokinetic model; type: functional; procedure, shortened: as §2
[10] = Tmax in BALB/c mouse up to 1456 mg/kg, po administered as single dose; type: ADME, organism-based; set-up: route oral; details: in vivo
Procedure, shortened: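 Uninfected 6-week female BALB/c mice received single oral gavage doses of 3–1,458 mg/kg as a cyclodextrin-micelle suspension. Three mice per time point were bled by cardiac puncture under isoflurane at 0.5–120 h. Serum levels were measured by validated HPLC-UV (standards 0.20–50 µg/ml).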

[11] = system: Mycobacterium tuberculosis; test: fT>MIC for >= 1 log reduction in CFU count in Mycobacterium tuberculosis H37Rv in using simulated dose of at 400 mg assessed as time during compound concentration exceeds MIC of 0.03125 ug/ml assuming 10% unbound compound concentration by one compartment human pharmacokinetic model; type: functional; procedure, shortened: as §2
[12] = system: Mycobacterium tuberculosis; test: fT>MIC for >= 1 log reduction in CFU count in Mycobacterium tuberculosis H37Rv in using simulated dose of at 200 mg assessed as time during compound concentration exceeds MIC of 0.12500 ug/ml assuming 10% unbound compound concentration by one compartment human pharmacokinetic model; type: functional; procedure, shortened: as §2
[13] = system: Mycobacterium tuberculosis; test: fT>MIC for >= 1 log reduction in CFU count in Mycobacterium tuberculosis H37Rv in using simulated dose of at 100 mg assessed as time during compound concentration exceeds MIC of 0.25000 ug/ml assuming 15% unbound compound concentration by one compartment human pharmacokinetic model; type: functional; procedure, shortened: as §2
[14] = system: Mycobacterium tuberculosis; test: fT>MIC for >= 1 log reduction in CFU count in Mycobacterium tuberculosis H37Rv in using simulated dose of at 400 mg assessed as time during compound concentration exceeds MIC of 0.03125 ug/ml assuming 7% unbound compound concentration by one compartment human pharmacokinetic model; type: functional; procedure, shortened: as §2
[15] = system: Mycobacterium tuberculosis; test: Antitubercular activity against Mycobacterium tuberculosis H37Rv infected in BALB/c mouse assessed as reduction in log10 CFU count at 96 mg/kg, po for 5 days relative to control; type: functional
[16] = system: Mycobacterium tuberculosis; test: fT>MIC for >= 1 log reduction in CFU count in Mycobacterium tuberculosis H37Rv in using simulated dose of at 400 mg assessed as time during compound concentration exceeds MIC of 0.03125 ug/ml assuming 15% unbound compound concentration by one compartment human pharmacokinetic model; type: functional; procedure, shortened: as §2
[17] = system: Mycobacterium tuberculosis; test: fT>MIC for >= 1 log reduction in CFU count in Mycobacterium tuberculosis H37Rv in using simulated dose of at 100 mg assessed as time during compound concentration exceeds MIC of 0.12500 ug/ml assuming 7% unbound compound concentration by one compartment human pharmacokinetic model; type: functional; procedure, shortened: as §2

In the case of O=[N+]([O-])c1cn2c(n1)OC[C@@H](OCc1ccc(OC(F)(F)F)cc1)C2 [PRETOMANID], the “fT>MIC” value [1] is reported as 100%, the “fT>MIC” value [2] is reported as 0% and the “fT>MIC” value [3] is reported as 100%. For the same molecule, the “fT>MIC” value [4] was 100%, the “fT>MIC” value [5] was 46% and the “fT>MIC” value [6] was 0%. The “fT>MIC” value [7] was 6%, the “fT>MIC” value [8] was 0% and the “fT>MIC” value [9] was 100%. For the same molecule, the Tmax [10] was 4 h, the “fT>MIC” value [11] was 100% and the “fT>MIC” value [12] was 46%. For the same molecule, the “fT>MIC” value [13] was 0%, the “fT>MIC” value [14] was 100% and the log10cfu [15] was 2. The “fT>MIC” value [16] was 100% and the “fT>MIC” value [17] was 0%.
